ChEMBL document CHEMBL1130999, “GPIIb/IIIa integrin antagonists with the new conformational restriction unit, trisubstituted beta-amino acid derivatives, and a substituted benzamidine structure” (J Med Chem, 1998)

What was measured:
[1] = target: Integrin alpha-IIb/beta-3 (Homo sapiens, UniProt P05106+P08514); experiment: Binding affinity to human fibrinogen receptor; assay type: protein-complex assay
How it was run: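 Competitive solid-phase ELISA. Plates were coated with 5 µg/mL human GPIIb/IIIa overnight at 4 °C and blocked 3 h at room temperature with 35 mg/mL BSA in 50 mM Tris, 100 mM NaCl, 2 mM CaCl₂, 0.02% NaN₃, pH 7.4. Human fibrinogen solution (30 µg/mL as added) plus inhibitor was incubated 3 h at room temperature. Bound fibrinogen was detected with alkaline phosphatase-conjugated anti-human fibrinogen antibody.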

Homo sapiens = organism: Homo sapiens; experiment: Inhibition of collagen-induced platelet aggregation in human platelet-rich plasma; assay type: functional
How it was run: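 Human citrated PRP (160g, 15 min, room temperature) with platelet-poor plasma as reference. Samples at various concentrations were added at 37 °C 1 min before 5 µg/mL collagen. Aggregation was read as the increase in light transmission. Percent inhibition of aggregation rate versus control gave IC50 from dose-inhibition curves. Values are means ± SEM of three experiments; GRGDS peptide served as reference.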

[2] = Elimination T1/2 in Guinea pig (IV dose); settings: in vivo, read-out: T1/2 beta
[3] = Elimination T1/2 in Guinea pig (IV dose); settings: in vivo
[4] = Cmax in rat (PO dose); assay type: ADME, organism-based; set-up: route oral; settings: in vivo
How it was run: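 Male Sprague-Dawley rats (190-210 g) were fasted overnight with water available. Dosing was 10 mg/kg po as a suspension in 2% arabic gum. Jugular vein blood was drawn at 30, 60 and 120 min, and active-form plasma levels were measured by HPLC. Cmax is the highest of these three time points.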

Tmax in rat (PO dose) = settings: in vivo

Sequence of Integrin alpha-IIb/beta-3 (P05106 27-788 limits assumed): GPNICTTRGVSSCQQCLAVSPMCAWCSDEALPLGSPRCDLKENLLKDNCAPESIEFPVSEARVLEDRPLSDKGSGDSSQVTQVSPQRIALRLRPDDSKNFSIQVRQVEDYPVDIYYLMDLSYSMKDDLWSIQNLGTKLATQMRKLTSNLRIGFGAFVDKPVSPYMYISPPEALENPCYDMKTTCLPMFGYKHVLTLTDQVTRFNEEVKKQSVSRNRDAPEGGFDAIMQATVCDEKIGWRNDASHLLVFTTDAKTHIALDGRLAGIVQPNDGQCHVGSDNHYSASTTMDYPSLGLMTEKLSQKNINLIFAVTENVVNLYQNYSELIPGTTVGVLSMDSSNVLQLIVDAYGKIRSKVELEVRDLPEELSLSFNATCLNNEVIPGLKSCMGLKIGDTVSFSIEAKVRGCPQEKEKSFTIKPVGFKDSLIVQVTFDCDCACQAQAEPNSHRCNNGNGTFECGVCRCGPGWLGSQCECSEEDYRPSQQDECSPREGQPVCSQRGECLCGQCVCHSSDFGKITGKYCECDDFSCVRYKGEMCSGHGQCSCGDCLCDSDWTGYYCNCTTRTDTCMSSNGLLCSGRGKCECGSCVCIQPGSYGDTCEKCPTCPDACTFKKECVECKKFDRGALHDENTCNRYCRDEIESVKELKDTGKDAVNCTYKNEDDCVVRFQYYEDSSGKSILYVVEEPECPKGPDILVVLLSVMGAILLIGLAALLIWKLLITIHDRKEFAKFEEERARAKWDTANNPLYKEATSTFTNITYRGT
Sequence of Integrin alpha-IIb/beta-3 (P08514 32-887 limits assumed): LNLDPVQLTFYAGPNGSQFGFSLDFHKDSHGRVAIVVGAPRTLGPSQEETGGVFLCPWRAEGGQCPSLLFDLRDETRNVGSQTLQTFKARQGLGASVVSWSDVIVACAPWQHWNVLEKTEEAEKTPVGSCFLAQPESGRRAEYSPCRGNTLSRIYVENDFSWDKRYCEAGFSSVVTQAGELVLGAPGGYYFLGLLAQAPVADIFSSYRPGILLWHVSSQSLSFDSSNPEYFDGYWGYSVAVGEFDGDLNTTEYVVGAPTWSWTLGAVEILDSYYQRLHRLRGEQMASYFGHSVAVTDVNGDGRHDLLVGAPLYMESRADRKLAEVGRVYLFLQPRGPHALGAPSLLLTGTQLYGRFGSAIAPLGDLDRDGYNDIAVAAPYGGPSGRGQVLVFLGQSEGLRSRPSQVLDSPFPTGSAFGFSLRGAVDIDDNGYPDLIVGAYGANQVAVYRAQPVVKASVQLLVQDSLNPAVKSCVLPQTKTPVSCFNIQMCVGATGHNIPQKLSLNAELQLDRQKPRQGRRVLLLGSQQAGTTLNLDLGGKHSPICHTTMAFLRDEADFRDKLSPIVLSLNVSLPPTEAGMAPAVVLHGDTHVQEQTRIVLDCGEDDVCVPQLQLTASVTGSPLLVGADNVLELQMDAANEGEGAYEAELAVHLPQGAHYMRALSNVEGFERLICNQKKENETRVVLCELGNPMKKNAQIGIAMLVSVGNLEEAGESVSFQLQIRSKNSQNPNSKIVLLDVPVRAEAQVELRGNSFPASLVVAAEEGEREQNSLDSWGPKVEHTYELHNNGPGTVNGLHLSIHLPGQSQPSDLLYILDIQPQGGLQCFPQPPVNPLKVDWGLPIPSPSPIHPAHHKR
Sequence of Integrin alpha-IIb/beta-3 (P08514 891-1039 limits assumed): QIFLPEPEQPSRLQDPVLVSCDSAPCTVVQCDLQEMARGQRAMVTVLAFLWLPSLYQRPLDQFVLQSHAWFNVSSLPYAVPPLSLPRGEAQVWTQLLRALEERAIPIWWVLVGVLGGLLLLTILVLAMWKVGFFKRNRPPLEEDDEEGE

SMILES	IC50 [1]	IC50 (Homo sapiens)	half-life [2]	half-life [3]	Cmax [4]	Tmax (Tmax in rat (PO dose))
CC(C)(C(=O)N1CCC(CC(=O)O)CC1)C(NC(=O)c1ccc(C(=N)N)cc1)c1ccccc1 (stereo not given)	25.3 nM	230 nM	–	0.533 h	–	–
CC(C)(C(=O)N1CCC(CC(=O)O)CC1)C(CCc1ccccc1)NC(=O)c1ccc(C(=N)N)cc1 (stereo not given)	47.3 nM	160 nM	0.767 h	–	–	–
C#CCN(C(=O)c1ccc(C(=N)N)cc1)C(CCCC)C(C)(C)C(=O)N1CCC(CC(=O)O)CC1 (stereo not given)	363 nM	1400 nM	1.5 h	–	–	–
CCC(NC(=O)c1ccc(C(=N)N)cc1)C(C)(C)C(=O)N1CCC(CC(=O)O)CC1 (stereo not given)	–	85 nM	1.3 h	–	–	–
CC(C)(C(=O)N1CCC(CC(=O)O)CC1)C(NC(=O)c1ccc(C(=N)N)cc1)c1cccc(O)c1 (stereo not given)	2.6 nM	76 nM	1.08 h	–	–	–
CC(C)(C(=O)N1CCC(CC(=O)O)CC1)C(NC(=O)c1ccc(C(=N)N)cc1)c1cccc(Cl)c1 (stereo not given)	31.3 nM	250 nM	2.5 h	–	–	–
CC(C)(CNC(=O)c1ccc(C(=N)N)cc1)C(=O)N1CCC(CC(=O)O)CC1	125 nM	–	–	–	–	–
CCCCC(NC(=O)c1ccc(C(=N)N)cc1)C(C)(C)C(=O)N1CCC(CC(=O)O)CC1 (stereo not given)	3.8 nM	82 nM	1.03 h	–	–	–
CC(C)(C(=O)N1CCC(CC(=O)O)CC1)C(NC(=O)c1ccc(C(=N)N)cc1)c1ccc2ccccc2c1 (stereo not given)	21 nM	380 nM	0.85 h	–	–	–
CCC(NC(=O)c1ccc(C(=N)N)cc1F)C(C)(C)C(=O)N1CCC(CC(=O)O)CC1 (stereo not given)	2.7 nM	62 nM	1.48 h	–	–	–
CCOC(=O)CC1CCN(C(=O)C(C)(C)C(CC)NC(=O)c2ccc(C(=N)N3CCSC3)cc2F)CC1 (stereo not given)	2.3 nM	45 nM	1.83 h	–	1210 ng/mL	0.5 h
CCCCC(NC(=O)c1ccc(C(=N)N)cc1F)C(C)(C)C(=O)N1CCC(CC(=O)O)CC1 (stereo not given)	5.7 nM	81 nM	1.3 h	–	–	–
CCOC(=O)CC1CCN(C(=O)C(C)(C)C(CC)NC(=O)c2ccc(C(=N)N3CCCC3)cc2F)CC1 (stereo not given)	7 nM	89 nM	2.07 h	–	194 ng/mL	1 h

More lines, in order of falling IC50 [1], values ahead:

IC50 [1]	IC50 (Homo sapiens)	half-life [2]	half-life [3]	Cmax [4]	Tmax (Tmax in rat (PO dose))	SMILES
36 nM	310 nM	–	–	–	–	CC(C)(/C=C/C(=O)c1ccc(C(=N)N)cc1)C(=O)N1CCC(CC(=O)O)CC1
34.7 nM	660 nM	1.2 h	–	–	–	CC(C)(C(=O)N1CCC(CC(=O)O)CC1)C(NC(=O)c1ccc(C(=N)N)cc1)c1ccc(Cl)cc1 (stereo not given)
27.3 nM	370 nM	1.25 h	–	–	–	CC(C)(C(=O)N1CCC(CC(=O)O)CC1)C(NC(=O)c1ccc(C(=N)N)cc1Cl)c1ccccc1 (stereo not given)
23.7 nM	220 nM	1.05 h	–	–	–	CC(C)(C(=O)N1CCC(CC(=O)O)CC1)C(NC(=O)c1ccc(C(=N)N)cc1)c1ccc(O)cc1 (stereo not given)
22.3 nM	160 nM	0.517 h	–	–	–	CCCCCC(NC(=O)c1ccc(C(=N)N)cc1)C(C)(C)C(=O)N1CCC(CC(=O)O)CC1 (stereo not given)
21.3 nM	300 nM	1.42 h	–	–	–	CN(C(=O)c1ccc(C(=N)N)cc1)C(c1ccccc1)C(C)(C)C(=O)N1CCC(CC(=O)O)CC1 (stereo not given)
13 nM	170 nM	0.933 h	–	–	–	C/C=C/C(NC(=O)c1ccc(C(=N)N)cc1)C(C)(C)C(=O)N1CCC(CC(=O)O)CC1 (stereo not given)
8.6 nM	150 nM	0.8 h	–	–	–	CC(C)C(NC(=O)c1ccc(C(=N)N)cc1)C(C)(C)C(=O)N1CCC(CC(=O)O)CC1 (stereo not given)
5.8 nM	48 nM	3.5 h	–	290 ng/mL	1 h	CCOC(=O)CC1CCN(C(=O)C(C)(C)C(CC)NC(=O)c2ccc(C(=N)N3CCC(O)CC3)cc2F)CC1 (stereo not given)
5.6 nM	79 nM	0.417 h	–	232 ng/mL	1 h	CCOC(=O)CC1CCN(C(=O)C(C)(C)C(CC)NC(=O)c2ccc(C(=N)N3CCN(c4ccc(F)cc4)CC3)cc2F)CC1 (stereo not given)
5.4 nM	72 nM	1.77 h	–	392 ng/mL	2 h	CCOC(=O)CC1CCN(C(=O)C(C)(C)C(CC)NC(=O)c2ccc(C(=N)N3CCN(C)CC3)cc2F)CC1 (stereo not given)
5.3 nM	82 nM	0.883 h	–	–	–	CC(NC(=O)c1ccc(C(=N)N)cc1)C(C)(C)C(=O)N1CCC(CC(=O)O)CC1 (stereo not given)
5.1 nM	82 nM	0.9 h	–	–	–	CCCC(NC(=O)c1ccc(C(=N)N)cc1)C(C)(C)C(=O)N1CCC(CC(=O)O)CC1 (stereo not given)
4.3 nM	76 nM	1.4 h	–	–	–	CC(NC(=O)c1ccc(C(=N)N)cc1F)C(C)(C)C(=O)N1CCC(CC(=O)O)CC1 (stereo not given)
4 nM	160 nM	4.62 h	–	922 ng/mL	0.5 h	CCOC(=O)CC1CCN(C(=O)C(C)(C)C(CC)NC(=O)c2ccc(C(=N)N3CCOCC3)cc2F)CC1 (stereo not given)
2.7 nM	62 nM	1.48 h	–	90 ng/mL	0.5 h	CCOC(=O)CC1CCN(C(=O)C(C)(C)C(CC)NC(=O)c2ccc(C(=N)N)cc2F)CC1 (stereo not given)
2.7 nM	81 nM	0.917 h	–	–	–	CC(C)CC(NC(=O)c1ccc(C(=N)N)cc1)C(C)(C)C(=O)N1CCC(CC(=O)O)CC1 (stereo not given)
